Laboratory results reported in publication PMC7056570 (Molecular cancer therapeutics, 2019).

Legend:
[1] = test system: parental 697 leukemic cells; experiment: Cell proliferation of parental leukemic cells, 3 days; assay type: cell-based; conditions: 72 h, read-out: IC50 in 697 cells
[2] = test system: STS26T MPNST cells; experiment: Flow cytometry cell cycle analysis, STS26T; assay type: cell-based, human; conditions: one- or two-IC50 doses, three days
[3] = test system: panel of MPNST, schwannoma, and meningioma cell lines; experiment: Growth-inhibitory activity compared in the cell line panel; assay type: cell-based; conditions: all cell lines tested
Summary of the method: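 Compounds were made up as 10-mM stocks in DMSO. Cell lines were authenticated by STR genotyping and confirmed mycoplasma-free. Proliferation was read by resazurin assay.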

[4] = test system: silvestrol-resistant 697-R leukemic cells; experiment: Cell proliferation of MDR1-overexpressing leukemic cells, 3 days; assay type: cell-based; conditions: for sensitivity to MDR1 inhibition: 697-R versus 697 cells
[5] = test system: ST8814 MPNST cells; experiment: Flow cytometry cell cycle analysis, ST8814; assay type: cell-based, human; conditions: one- or two-IC50 doses, three days
[6] = Toxicology study in dogs; assay type: in vivo; conditions: same protocol, same lab
[7] = cited from earlier work

| SMILES | IC50 [1] | G2/M fraction [2] | potency relative to silvestrol [3] | sensitivity to MDR1 inhibition [4] | G2/M fraction [5] | pulmonary toxicity in dogs [6] | IC50 ([4]; MDR1, 72 h, read-out: IC50 in 697-R cells) | oral bioavailability [7] |
| --- | --- | --- | --- | --- | --- | --- | --- | --- |
| COc1ccc([C@@]23Oc4cc(OC)cc(OC)c4[C@]2(O)[C@H](O)[C@H](C(N)=O)[C@H]3c2ccccc2)cc1 [Didesmethylrocaglamide] | 3 nM | marked increase in the G2/M fraction | ~ 2 fold | not sensitive to MDR1 inhibition | marked increase in the G2/M fraction | – | – | – |
| COc1ccc([C@@]23Oc4cc(OC)cc(OC)c4[C@]2(O)[C@H](O)[C@H](C(=O)N(C)C)[C@H]3c2ccccc2)cc1 [Rocaglamide] | 8 nM | marked increase in the G2/M fraction | – | not sensitive to MDR1 inhibition | marked increase in the G2/M fraction | did not produce adverse pulmonary findings | – | – |
| COC(=O)[C@H]1[C@@H](O)[C@@]2(O)c3c(OC)cc(O[C@@H]4O[C@@H]([C@H](O)CO)CO[C@H]4OC)cc3O[C@@]2(c2ccc(OC)cc2)[C@@H]1c1ccccc1 [Silvestrol, reference compound] | 3.5 nM | – | – | – | – | massive lung damage | 26 nM | < 2% |
